Activity calls are given as the source filed them. No cut-off for these calls is given here.
Columns and labels:
[1] = target: T1, Nucleotide-binding oligomerization domain-containing protein 1 (Homo sapiens) (UniProt Q9Y239); experiment: Agonist activity at NOD1 in HEK-Blue hNOD2 cells assessed as increase in NFkappaB transactivation-mediated SEAP activity measured after 18 hrs by spectrophotometric method; format: cell-based; settings: HEK-Blue hNOD1, in the assay text read “HEK-Blue hNOD1 cells” for “HEK-Blue hNOD2 cells”
T1 sequence (whole entry): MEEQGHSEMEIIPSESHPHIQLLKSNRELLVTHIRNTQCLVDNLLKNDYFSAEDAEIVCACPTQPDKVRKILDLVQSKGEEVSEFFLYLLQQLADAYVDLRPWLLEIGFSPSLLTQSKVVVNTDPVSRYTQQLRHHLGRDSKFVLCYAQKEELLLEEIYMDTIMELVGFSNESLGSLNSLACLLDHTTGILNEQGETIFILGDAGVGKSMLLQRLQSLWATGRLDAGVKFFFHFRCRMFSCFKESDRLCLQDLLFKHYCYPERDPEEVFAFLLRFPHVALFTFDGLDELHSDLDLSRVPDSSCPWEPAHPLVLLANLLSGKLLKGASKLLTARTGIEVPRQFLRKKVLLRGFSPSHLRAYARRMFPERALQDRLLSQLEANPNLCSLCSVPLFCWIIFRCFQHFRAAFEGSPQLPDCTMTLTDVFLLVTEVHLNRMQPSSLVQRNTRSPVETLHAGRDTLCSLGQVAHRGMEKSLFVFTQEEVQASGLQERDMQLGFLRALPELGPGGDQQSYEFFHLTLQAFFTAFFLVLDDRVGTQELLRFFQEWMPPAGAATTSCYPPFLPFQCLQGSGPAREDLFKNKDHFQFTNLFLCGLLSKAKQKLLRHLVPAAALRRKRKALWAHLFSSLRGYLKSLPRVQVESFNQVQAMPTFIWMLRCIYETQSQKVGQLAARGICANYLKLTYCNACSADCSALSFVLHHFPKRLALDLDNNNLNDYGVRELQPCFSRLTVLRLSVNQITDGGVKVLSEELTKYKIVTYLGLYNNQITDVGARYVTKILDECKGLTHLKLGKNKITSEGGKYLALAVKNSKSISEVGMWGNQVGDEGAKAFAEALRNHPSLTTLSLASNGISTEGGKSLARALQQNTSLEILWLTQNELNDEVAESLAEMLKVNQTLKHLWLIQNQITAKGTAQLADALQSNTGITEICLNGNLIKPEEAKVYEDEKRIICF
Method in brief: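 Counter-screen in HEK-Blue NOD1 cells (HEK293 stably expressing human NOD1 plus an NF-κB-inducible SEAP reporter), seeded at 2.5 × 10^5 cells/mL in HEK-Blue detection medium. Compounds at 2 μM versus 0.1% DMSO vehicle, 18 h at 37 °C, 5% CO2. SEAP read as absorbance at 630 nm. Duplicates, at least two independent experiments.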

[2] = Cytotoxicity against HEK-Blue hNOD2 cells assessed as reduction in metabolic activity at 20 uM incubated for 18 hrs by MTS assay; format: toxicity, cell-based; settings: human, hek-blue hnod2, 18 h
Method in brief: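 HEK-Blue NOD2 cells, 40 000 per well, exposed to 20 μM compound or 0.1% DMSO for 18 h at 37 °C, 5% CO2. Metabolic activity measured by MTS (CellTiter 96 AQueous One) reagent. Duplicates, two independent biological replicates.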

PBMC [3] = experiment: Immunostimulatory activity in human PBMC cells assessed as increase in IL-6 production at 2 uM incubated for 18 hrs by flow cytometry analysis; format: functional, cell-based
Method in brief: (§1)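 Human PBMCs from healthy donors, 1 × 10^6 cells/mL in RPMI 1640 with 10% FBS, treated with 2 μM compound or 0.1% DMSO, without or with LPS 10 ng/mL, for 18 h at 37 °C. Supernatant cytokines quantified by cytometric bead array (human inflammatory panel) on a flow cytometer against recombinant standards. Four independent donors. Repeated-measures one-way ANOVA with Dunnett.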

PBMC [4] = experiment: Immunostimulatory activity in human PBMC cells assessed as increase in IL-8 production at 2 uM incubated for 18 hrs by flow cytometry analysis; format: functional, cell-based; method in brief: as §1
PBMC [5] = experiment: Immunostimulatory activity in human PBMC cells assessed as increase in LPS-induced IL-8 production at 2 uM incubated for 18 hrs by flow cytometry analysis; format: functional, cell-based; method in brief: as §1
PBMC [6] = experiment: Immunostimulatory activity in human PBMC cells assessed as increase in TNF-alpha production at 2 uM incubated for 18 hrs by flow cytometry analysis; format: functional, cell-based; method in brief: as §1
PBMC [7] = experiment: Immunostimulatory activity in human PBMC cells assessed as increase in LPS-induced IL-6 production at 2 uM incubated for 18 hrs by flow cytometry analysis; format: functional, cell-based; method in brief: as §1
PBMC [8] = experiment: Immunostimulatory activity in human PBMC cells assessed as increase in IL-1beta production at 2 uM incubated for 18 hrs by flow cytometry analysis; format: functional, cell-based; method in brief: as §1
PBMC [9] = experiment: Immunostimulatory activity in human PBMC cells assessed as increase in LPS-induced IL-1beta production at 2 uM incubated for 18 hrs by flow cytometry analysis; format: functional, cell-based; method in brief: as §1
PBMC [10] = experiment: Immunostimulatory activity in human PBMC cells assessed as increase in LPS-induced TNF-alpha production at 2 uM incubated for 18 hrs by flow cytometry analysis; format: functional, cell-based; method in brief: as §1

SMILES	Activity [1]	Activity [2]	other results
CCOC(=O)CC[C@@H](NC(=O)[C@@H](NC(=O)CNC(=O)/C=C/c1ccc(C(C)C)cc1)C(C)C)C(=O)OCC	inactive	Non-Toxic	
CCOC(=O)[C@@H](CCC(=O)N[C@@H](CCCCN)C(=O)OC)NC(=O)[C@@H](NC(=O)CNC(=O)/C=C/c1ccc(O)c(OC)c1)C(C)C	inactive	Non-Toxic	
CCCCNC(=O)CC[C@@H](NC(=O)[C@@H](NC(=O)CNC(=O)/C=C/c1ccc(O)c(OC)c1)C(C)C)C(=O)NCCCC	inactive	Non-Toxic	
CCOC(=O)CC[C@@H](NC(=O)[C@@H](NC(=O)CNC(=O)[C@H]1C[C@@H]1c1ccc(F)c(F)c1)C(C)C)C(=O)OCC	inactive	Non-Toxic	
COc1cc(/C=C/C(=O)NCC(=O)N[C@H](C(=O)N[C@H](CCC(=O)OC(C)(C)C)C(=O)N2CCCC2)C(C)C)ccc1O	inactive	Non-Toxic	
CCCCCCCCCCCCCCCCCC(=O)Oc1ccc(/C=C/C(=O)NCC(=O)N[C@@H](CO)C(=O)N[C@H](CCC(=O)OCC)C(=O)OCC)cc1OC	inactive	Non-Toxic	
CONC(=O)CC[C@@H](NC(=O)[C@@H](NC(=O)CNC(=O)/C=C/c1ccc(O)c(OC)c1)C(C)C)C(=O)OC(C)(C)C	inactive	Non-Toxic	
CCOC(=O)CC[C@@H](NC(=O)[C@H](CO)NC(=O)CNC(=O)/C=C/c1ccc(O)c(OC)c1)C(=O)OCC	inactive	Non-Toxic	
CCOC(=O)CC[C@@H](NC(=O)[C@@H](NC(=O)CNC(=O)/C=C/c1ccc(OC(C)=O)c(OC)c1)C(C)C)C(=O)OCC	inactive	Non-Toxic	Activity (PBMC [3]): Active; Activity (PBMC [4]): Active; Activity (PBMC [5]): Active; Activity (PBMC [6]): Active; Activity (PBMC [7]): Active; Activity (PBMC [8]): Active; Activity (PBMC [9]): Active; Activity (PBMC [10]): Active
CCOC(=O)CC[C@@H](NC(=O)[C@@H](NC(=O)CNC(=O)C1CC1c1ccc(F)c(F)c1)C(C)C)C(=O)OCC (some centres undefined)	inactive	Non-Toxic	
CCOC(=O)CC[C@@H](NC(=O)[C@@H](NC(=O)CNC(=O)CCc1ccc(O)c(OC)c1)C(C)C)C(=O)OCC	inactive	Non-Toxic	
COc1cc(/C=C/C(=O)NCC(=O)N[C@H](C(=O)N[C@H](CCC(=O)OC(C)(C)C)C(=O)OC(C)(C)C)C(C)C)ccc1O	inactive	Non-Toxic	
COc1cc(/C=C/C(=O)NCC(=O)N[C@H](C(=O)N[C@H](CCC(=O)N2CCCC2)C(=O)OC(C)(C)C)C(C)C)ccc1O	inactive	Non-Toxic	
CCOC(=O)CC[C@@H](NC(=O)[C@@H](NC(=O)CNC(=O)CCCc1ccc(O)c(OC)c1)C(C)C)C(=O)OCC	inactive	Non-Toxic	
CCCCCCCCCCCCCCCCCC(=O)NCCCC[C@H](NC(=O)CC[C@@H](NC(=O)[C@@H](NC(=O)CNC(=O)/C=C/c1ccc(O)c(OC)c1)C(C)C)C(=O)OCC)C(=O)OC	inactive	Non-Toxic	
CCOC(=O)CC[C@@H](NC(=O)[C@@H](NC(=O)CNC(=O)/C=C/c1ccc(O)c(O)c1)C(C)C)C(=O)OCC	inactive	Non-Toxic	
CCCCCCCCCCCCCCCCCC(=O)Oc1ccc(/C=C/C(=O)NCC(=O)N[C@H](C(=O)N[C@H](CCC(=O)OC2CCCC2)C(=O)OC2CCCC2)C(C)C)cc1OC	inactive	Non-Toxic	

SMILES	Activity [1]	Activity [2]	other results
CCCCCCCCCCCCCCCCCCOC(=O)CC[C@@H](NC(=O)[C@@H](NC(=O)CNC(=O)/C=C/c1ccc(O)c(OC)c1)C(C)C)C(=O)OCCCCCCCCCCCCCCCCCC	inactive	Non-Toxic	
CCOC(=O)CC[C@@H](NC(=O)[C@@H](NC(=O)CNC(=O)C1CC1c1ccc(O)c(OC)c1)C(C)C)C(=O)OCC (some centres undefined)	inactive	Non-Toxic	
CCCCCCCCCCCCCCCCCC(=O)Oc1ccc(/C=C/C(=O)NCC(=O)N[C@@H](COCc2ccccc2)C(=O)N[C@H](CCC(=O)OCC)C(=O)OCC)cc1OC	inactive	Non-Toxic	
COc1cc(/C=C/C(=O)NCC(=O)N[C@H](C(=O)N[C@H](CCC(=O)OC(C)(C)C)C(=O)N(C)OC)C(C)C)ccc1O	inactive	Non-Toxic	
CCOC(=O)CC[C@@H](NC(=O)[C@@H](NC(=O)CNC(=O)/C=C/c1ccc(O)c(OC)c1)[C@@H](C)O)C(=O)OCC	inactive	Non-Toxic	
CCOC(=O)CC[C@@H](NC(=O)[C@@H](NC(=O)CNC(=O)[C@@H]1C[C@H]1c1ccc(F)c(F)c1)C(C)C)C(=O)OCC	inactive	Non-Toxic	
CCOC(=O)CC[C@@H](NC(=O)[C@@H](NC(=O)CNC(=O)C1CC1c1ccc(OC)c(OC)c1)C(C)C)C(=O)OCC (some centres undefined)	inactive	Non-Toxic	
CCOC(=O)CC[C@@H](NC(=O)[C@@H](NC(=O)CNC(=O)/C=C/c1ccc(N)cc1)C(C)C)C(=O)OCC	inactive	Non-Toxic	
COc1cc(/C=C/C(=O)NCC(=O)N[C@H](C(=O)N[C@H](CCC(=O)OC2CCCC2)C(=O)OC2CCCC2)C(C)C)ccc1OC(C)=O	inactive	Non-Toxic	
CCOC(=O)CC[C@@H](NC(=O)[C@@H](NC(=O)CNC(=O)/C=C/c1ccc(OC)c(OC)c1)C(C)C)C(=O)OCC	inactive	Non-Toxic	
CCCCCCCCCCCC(=O)Oc1ccc(/C=C/C(=O)NCC(=O)N[C@H](C(=O)N[C@H](CCC(=O)OC2CCCC2)C(=O)OC2CCCC2)C(C)C)cc1OC	inactive	Non-Toxic	
CCOC(=O)CC[C@@H](NC(=O)[C@@H](NC(=O)CNC(=O)/C=C/c1ccc([N+](=O)[O-])cc1)C(C)C)C(=O)OCC	inactive	Non-Toxic	
CCNC(=O)CC[C@@H](NC(=O)[C@@H](NC(=O)CNC(=O)/C=C/c1ccc(O)c(OC)c1)C(C)C)C(=O)NCC	inactive	Non-Toxic	
CCOC(=O)CC[C@@H](NC(=O)[C@H](COCc1ccccc1)NC(=O)CNC(=O)/C=C/c1ccc(O)c(OC)c1)C(=O)OCC	inactive	Non-Toxic	
COc1cc(/C=C/C(=O)NCC(=O)N[C@H](C(=O)N[C@H](CCC(=O)N(C)OC)C(=O)OC(C)(C)C)C(C)C)ccc1O	inactive	Non-Toxic	
CCCCNC(=O)CC[C@@H](NC(=O)[C@@H](NC(=O)CNC(=O)/C=C/c1ccc(O)c(OC)c1)C(C)C)C(=O)OC(C)(C)C	inactive	Non-Toxic	

Source: ChEMBL document CHEMBL5038594, “Structural Fine-Tuning of Desmuramylpeptide NOD2 Agonists Defines Their In Vivo Adjuvant Activity” (J Med Chem, 2021)
